Experimental data published in ChEMBL document CHEMBL1687824, “Overexpression of patA and patB, which encode ABC transporters, is associated with fluoroquinolone resistance in clinical isolates of Streptococcus pneumoniae” (2011).
≈ marks a conversion by molar mass, not a printed value.

What was measured:
Streptococcus pneumoniae [1] = experiment: Antibacterial activity against Streptococcus pneumoniae M87A overexpressing patA, patB and inactivated patA with single mutation by standardized agar doubling dilution method in presence of 50 uM sodium orthovanadate efflux pump inhibitor; format: functional
In short: (§1)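 MICs were determined by BSAC agar doubling dilution in the presence of sodium orthovanadate at 50 μM. Cultures were grown in BHI broth for 24 h at 37°C in 5% CO2, with R6 as control. Synergy was defined as an MIC reduction of ≥2 dilutions with the inhibitor present.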

Streptococcus pneumoniae [2] = experiment: Antibacterial activity against fluoroquinolone, dye-resistant Streptococcus pneumoniae M297 overexpressing patA, patB by standardized agar doubling dilution method in presence of 20 ug/ml reserpine efflux pump inhibitor; format: functional
In short: (§2)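 MIC by agar doubling dilution following BSAC guidelines. Strains grown in brain heart infusion broth 24 h at 37°C in 5% CO2. Where an efflux pump inhibitor applies, MIC redetermined with reserpine at 20 μg/ml or sodium orthovanadate at 50 μM. Synergy taken as a fall in MIC of ≥2 dilutions with inhibitor present. Dye resistance defined relative to R6 (both dyes ≥2 dilutions higher).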

Streptococcus pneumoniae [3] = experiment: Antibacterial activity against Streptococcus pneumoniae M45A overexpressing patA, patB and inactivated patA with single mutation by standardized agar doubling dilution method; format: functional
In short: (§3)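 MICs were determined by agar doubling dilution following BSAC guidelines, with no efflux inhibitor. Strains were grown in brain heart infusion broth for 24 h at 37°C in 5% CO2. Species identity was confirmed by Gram stain, optochin sensitivity and capsule test. Control strain R6 was tested alongside.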

Streptococcus pneumoniae [4] = experiment: Antibacterial activity against fluoroquinolone, dye-resistant Streptococcus pneumoniae M50 overexpressing patA, patB by standardized agar doubling dilution method; format: functional; in short: as §2
Streptococcus pneumoniae [5] = experiment: Antibacterial activity against fluoroquinolone, dye-resistant Streptococcus pneumoniae M42 overexpressing patA, patB by standardized agar doubling dilution method; format: functional; in short: as §2
Streptococcus pneumoniae [6] = experiment: Antibacterial activity against Streptococcus pneumoniae M46B overexpressing patA, patB and inactivated patB with single mutation by standardized agar doubling dilution method in presence of 50 uM sodium orthovanadate efflux pump inhibitor; format: functional; in short: as §1
Streptococcus pneumoniae [7] = experiment: Antibacterial activity against fluoroquinolone-resistant Streptococcus pneumoniae by standardized agar doubling dilution method in presence of 50 uM sodium orthovanadate efflux pump inhibitor; format: functional; in short: as §2
Streptococcus pneumoniae [8] = experiment: Antibacterial activity against Streptococcus pneumoniae M301 overexpressing patA, patB and inactivated patA with single mutation by standardized agar doubling dilution method; format: functional
In short: (§4)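 MICs determined by BSAC standardized agar doubling dilution. Strains were grown in brain heart infusion broth for 24 h at 37°C in 5% CO2. Inhibitor arms had reserpine at 20 μg/ml or sodium orthovanadate at 50 μM in the agar. Mutants were made by transforming magellan2 insertion amplimers into clinical isolates and selecting on spectinomycin 100 mg/liter, with a no-DNA spontaneous-mutation control.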

Streptococcus pneumoniae [9] = experiment: Antibacterial activity against Streptococcus pneumoniae M307 overexpressing patA, patB and inactivated patB with single mutation by standardized agar doubling dilution method; format: functional; in short: as §4
Streptococcus pneumoniae [10] = experiment: Antibacterial activity against Streptococcus pneumoniae M311B overexpressing patA, patB and inactivated patB with single mutation by standardized agar doubling dilution method in presence of 50 uM sodium orthovanadate efflux pump inhibitor; format: functional; in short: as §4
Streptococcus pneumoniae [11] = experiment: Antibacterial activity against Streptococcus pneumoniae M318 overexpressing patA, patB and inactivated patA with single mutation by standardized agar doubling dilution method in presence of 20 ug/ml reserpine efflux pump inhibitor; format: functional
In short: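 MICs were determined by BSAC agar doubling dilution in the presence of reserpine at 20 μg/ml. Strains were grown in BHI broth for 24 h at 37°C in 5% CO2, with R6 as control. Synergy was defined as an MIC drop of ≥2 dilutions with the inhibitor.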

Streptococcus pneumoniae [12] = experiment: Antibacterial activity against Streptococcus pneumoniae M46A overexpressing patA, patB and inactivated patA with single mutation by standardized agar doubling dilution method in presence of 50 uM sodium orthovanadate efflux pump inhibitor; format: functional; in short: as §1
Streptococcus pneumoniae [13] = experiment: Antibacterial activity against Streptococcus pneumoniae M300 overexpressing patA, patB and inactivated patA with single mutation by standardized agar doubling dilution method in presence of 20 ug/ml reserpine efflux pump inhibitor; format: functional; in short: as §4
Streptococcus pneumoniae [14] = experiment: Antibacterial activity against fluoroquinolone-resistant Streptococcus pneumoniae M98 FQ-R overexpressing patA, patB by standardized agar doubling dilution method in presence of 50 uM sodium orthovanadate efflux pump inhibitor; format: functional
In short: (§5)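 Clinical S. pneumoniae isolates grown in BHI broth 24 h at 37°C in 5% CO2. MICs by agar doubling dilution per BSAC guidelines, alone or with efflux inhibitor reserpine (20 μg/ml) or sodium orthovanadate (50 μM). Synergy defined as ≥2-dilution MIC reduction in presence of inhibitor.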

Streptococcus pneumoniae [15] = experiment: Antibacterial activity against Streptococcus pneumoniae M300 overexpressing patA, patB and inactivated patA with single mutation by standardized agar doubling dilution method in presence of 50 uM sodium orthovanadate efflux pump inhibitor; format: functional; in short: as §4
Streptococcus pneumoniae [16] = experiment: Antibacterial activity against Streptococcus pneumoniae M300 overexpressing patA, patB and inactivated patA with single mutation by standardized agar doubling dilution method; format: functional; in short: as §4
Streptococcus pneumoniae [17] = experiment: Antibacterial activity against fluoroquinolone-resistant Streptococcus pneumoniae M97 FQ-R overexpressing patA, patB by standardized agar doubling dilution method; format: functional
In short: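 MIC by agar doubling dilution per BSAC guidelines; strains pregrown in brain heart infusion broth 24 h, 37°C, 5% CO2. MICs measured alone and with efflux pump inhibitors reserpine (20 μg/ml) or sodium orthovanadate (50 μM); synergy defined as ≥2-dilution MIC reduction in presence of inhibitor.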

Streptococcus pneumoniae [18] = experiment: Antibacterial activity against Streptococcus pneumoniae M317 overexpressing patA, patB and inactivated patB with single mutation by standardized agar doubling dilution method; format: functional; in short: as §3
Streptococcus pneumoniae [19] = experiment: Antibacterial activity against fluoroquinolone-resistant Streptococcus pneumoniae M79 FQ-R overexpressing patA, patB by standardized agar doubling dilution method; format: functional; in short: as §5
Streptococcus pneumoniae [20] = experiment: Antibacterial activity against Streptococcus pneumoniae M298 overexpressing patA, patB and inactivated patA with single mutation by standardized agar doubling dilution method
Streptococcus pneumoniae [21] = experiment: Antibacterial activity against Streptococcus pneumoniae M50B overexpressing patA, patB and inactivated patB with single mutation by standardized agar doubling dilution method; format: functional; in short: as §3
Streptococcus pneumoniae [22] = experiment: Antibacterial activity against Streptococcus pneumoniae M311 overexpressing patA, patB and inactivated patA with single mutation by standardized agar doubling dilution method; format: functional; in short: as §4
Streptococcus pneumoniae [23] = experiment: Antibacterial activity against Streptococcus pneumoniae M316 overexpressing patA, patB and inactivated patA with single mutation by standardized agar doubling dilution method; format: functional; in short: as §3
Streptococcus pneumoniae [24] = experiment: Antibacterial activity against fluoroquinolone, dye-resistant Streptococcus pneumoniae M45 overexpressing patA, patB by standardized agar doubling dilution method in presence of 50 uM sodium orthovanadate efflux pump inhibitor; format: functional; in short: as §2
Streptococcus pneumoniae [25] = experiment: Antibacterial activity against Streptococcus pneumoniae M50A overexpressing patA, patB and inactivated patA with single mutation by standardized agar doubling dilution method in presence of 50 uM sodium orthovanadate efflux pump inhibitor; format: functional; in short: as §1
Streptococcus pneumoniae [26] = experiment: Antibacterial activity against fluoroquinolone, dye-susceptible Streptococcus pneumoniae by standardized agar doubling dilution method in presence of 20 ug/ml reserpine efflux pump inhibitor; format: functional; in short: as §2
Streptococcus pneumoniae [27] = experiment: Antibacterial activity against Streptococcus pneumoniae M86B overexpressing patA, patB and inactivated patB with single mutation by standardized agar doubling dilution method; format: functional; in short: as §3
Streptococcus pneumoniae [28] = experiment: Antibacterial activity against fluoroquinolone-resistant Streptococcus pneumoniae M79 FQ-R overexpressing patA, patB by standardized agar doubling dilution method in presence of 20 ug/ml reserpine efflux pump inhibitor; format: functional; in short: as §5

SMILES	MIC (Streptococcus pneumoniae [1])	MIC (Streptococcus pneumoniae [2])	MIC (Streptococcus pneumoniae [3])	MIC (Streptococcus pneumoniae [4])	MIC (Streptococcus pneumoniae [5])	MIC (Streptococcus pneumoniae [6])	MIC90 (Streptococcus pneumoniae [7])	MIC (Streptococcus pneumoniae [8])	MIC (Streptococcus pneumoniae [9])	MIC (Streptococcus pneumoniae [10])	MIC (Streptococcus pneumoniae [11])	MIC (Streptococcus pneumoniae [12])	MIC (Streptococcus pneumoniae [13])	MIC (Streptococcus pneumoniae [14])	MIC (Streptococcus pneumoniae [15])	MIC (Streptococcus pneumoniae [16])	MIC (Streptococcus pneumoniae [17])	MIC (Streptococcus pneumoniae [18])	MIC (Streptococcus pneumoniae [19])	MIC (Streptococcus pneumoniae [20])	other results
O=C(O)c1cn(C2CC2)c2cc(N3CCNCC3)c(F)cc2c1=O [CIPROFLOXACIN]	8 µg/mL	2 µg/mL	1 µg/mL (≈ 3.02 µM)	64 µg/mL (≈ 193 µM)	64 µg/mL (≈ 193 µM)	0.12 µg/mL	2 µg/mL	8 µg/mL (≈ 24.1 µM)	8 µg/mL (≈ 24.1 µM)	4 µg/mL	16 µg/mL	0.12 µg/mL	2 µg/mL	32 µg/mL	2 µg/mL	2 µg/mL (≈ 6.04 µM)	8 µg/mL (≈ 24.1 µM)	8 µg/mL (≈ 24.1 µM)	32 µg/mL (≈ 96.6 µM)	8 µg/mL (≈ 24.1 µM)	MIC (Streptococcus pneumoniae [21]): 4 µg/mL (≈ 12.1 µM); MIC (Streptococcus pneumoniae [22]): 8 µg/mL (≈ 24.1 µM); MIC (Streptococcus pneumoniae [23]): 8 µg/mL (≈ 24.1 µM); MIC (Streptococcus pneumoniae [24]): 1 µg/mL; MIC (Streptococcus pneumoniae [25]): 4 µg/mL; MIC90 (Streptococcus pneumoniae [26]): 0.5 µg/mL; MIC (Streptococcus pneumoniae [27]): 1 µg/mL (≈ 3.02 µM); MIC (Streptococcus pneumoniae [28]): 32 µg/mL
CC[n+]1c(-c2ccccc2)c2cc(N)ccc2c2ccc(N)cc21.[Br-] [HOMIDIUM BROMIDE]	0.5 µg/mL	0.5 µg/mL	0.5 µg/mL	4 µg/mL	8 µg/mL	0.5 µg/mL	0.5 µg/mL	0.5 µg/mL	2 µg/mL	8 µg/mL	0.5 µg/mL	0.5 µg/mL	0.5 µg/mL	1 µg/mL	0.5 µg/mL	0.5 µg/mL	4 µg/mL	0.5 µg/mL	2 µg/mL	0.5 µg/mL	MIC (Streptococcus pneumoniae [21]): 0.5 µg/mL; MIC (Streptococcus pneumoniae [22]): 0.5 µg/mL; MIC (Streptococcus pneumoniae [23]): 0.25 µg/mL; MIC (Streptococcus pneumoniae [24]): 1 µg/mL; MIC (Streptococcus pneumoniae [25]): 0.5 µg/mL; MIC90 (Streptococcus pneumoniae [26]): 0.25 µg/mL; MIC (Streptococcus pneumoniae [27]): 0.5 µg/mL; MIC (Streptococcus pneumoniae [28]): 0.5 µg/mL
